Measurements: ChEMBL document CHEMBL2384938, “Discovery of a New Class of Potent MMP Inhibitors by Structure-Based Optimization of the Arylsulfonamide Scaffold” (ACS Med Chem Lett, 2013)

What was measured:
Interstitial collagenase = biological target: T1, Interstitial collagenase (Homo sapiens, UniProt P03956); assay: Inhibition of MMP1 (unknown origin)-mediated Mca-Pro-Leu-Gly-Leu-Dpa-Ala-Arg-NH2 by fluorimetric assay
T1 sequence (P03956 whole entry): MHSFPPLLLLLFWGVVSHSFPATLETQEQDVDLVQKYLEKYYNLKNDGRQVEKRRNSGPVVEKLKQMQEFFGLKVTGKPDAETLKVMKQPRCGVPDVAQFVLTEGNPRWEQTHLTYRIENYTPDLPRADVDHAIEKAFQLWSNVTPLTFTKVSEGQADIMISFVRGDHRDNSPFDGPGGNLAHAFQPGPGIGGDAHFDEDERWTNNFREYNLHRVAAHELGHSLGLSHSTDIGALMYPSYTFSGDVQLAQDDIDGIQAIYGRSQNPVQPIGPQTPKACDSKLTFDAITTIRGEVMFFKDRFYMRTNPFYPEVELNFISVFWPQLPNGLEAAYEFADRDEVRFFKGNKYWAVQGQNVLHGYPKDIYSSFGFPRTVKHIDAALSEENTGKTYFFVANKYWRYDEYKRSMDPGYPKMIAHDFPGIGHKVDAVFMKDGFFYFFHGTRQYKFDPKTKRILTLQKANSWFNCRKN
In short: (§1)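 Activity read fluorimetrically; values reported as inhibition constants (Ki). The same assay format was used for each of MMP-1, -7, -8 and -13.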

[1] = biological target: Macrophage metalloelastase (Homo sapiens, UniProt P39900); assay: Inhibition of MMP12 (unknown origin)-mediated Mca-Pro-Leu-Gly-Leu-Dpa-Ala-Arg-NH2 by fluorimetric assay
Sequence of Macrophage metalloelastase (P39900 whole entry): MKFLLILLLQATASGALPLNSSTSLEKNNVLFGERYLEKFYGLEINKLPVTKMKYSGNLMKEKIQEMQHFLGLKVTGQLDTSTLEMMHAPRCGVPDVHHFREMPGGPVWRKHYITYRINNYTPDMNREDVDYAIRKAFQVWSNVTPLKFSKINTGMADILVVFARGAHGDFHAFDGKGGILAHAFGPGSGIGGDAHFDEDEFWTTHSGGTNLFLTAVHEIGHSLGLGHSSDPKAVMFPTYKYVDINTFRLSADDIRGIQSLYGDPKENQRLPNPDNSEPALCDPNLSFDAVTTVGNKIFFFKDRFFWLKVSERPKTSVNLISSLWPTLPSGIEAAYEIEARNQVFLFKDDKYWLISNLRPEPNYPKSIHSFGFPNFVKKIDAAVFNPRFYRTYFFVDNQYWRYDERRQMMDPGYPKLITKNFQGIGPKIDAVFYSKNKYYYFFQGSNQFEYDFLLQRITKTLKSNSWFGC

Collagenase 3 = Collagenase 3 (Homo sapiens, UniProt P45452); assay: Inhibition of MMP13 (unknown origin)-mediated Mca-Pro-Leu-Gly-Leu-Dpa-Ala-Arg-NH2 by fluorimetric assay; in short: as §1
Neutrophil collagenase = Neutrophil collagenase (Homo sapiens, UniProt P22894); assay: Inhibition of MMP8 (unknown origin)-mediated Mca-Pro-Leu-Gly-Leu-Dpa-Ala-Arg-NH2 by fluorimetric assay; in short: as §1
Sequence of Neutrophil collagenase (P22894 whole entry): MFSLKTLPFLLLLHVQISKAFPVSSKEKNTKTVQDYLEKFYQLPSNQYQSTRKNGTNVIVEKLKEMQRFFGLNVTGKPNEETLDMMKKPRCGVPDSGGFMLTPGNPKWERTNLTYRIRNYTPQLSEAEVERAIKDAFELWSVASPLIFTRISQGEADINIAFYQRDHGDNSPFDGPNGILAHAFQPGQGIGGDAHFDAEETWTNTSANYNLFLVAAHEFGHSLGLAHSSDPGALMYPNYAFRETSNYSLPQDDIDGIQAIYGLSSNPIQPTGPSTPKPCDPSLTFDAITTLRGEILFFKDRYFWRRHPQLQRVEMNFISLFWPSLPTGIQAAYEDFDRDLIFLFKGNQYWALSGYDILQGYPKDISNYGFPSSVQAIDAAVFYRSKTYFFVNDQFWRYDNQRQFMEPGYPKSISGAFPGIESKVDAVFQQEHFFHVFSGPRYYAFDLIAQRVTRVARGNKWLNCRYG

Matrilysin = biological target: T2, Matrilysin (Homo sapiens, UniProt P09237); assay: Inhibition of MMP7 (unknown origin)-mediated Mca-Pro-Leu-Gly-Leu-Dpa-Ala-Arg-NH2 by fluorimetric assay; in short: as §1
T2 sequence (P09237 whole entry): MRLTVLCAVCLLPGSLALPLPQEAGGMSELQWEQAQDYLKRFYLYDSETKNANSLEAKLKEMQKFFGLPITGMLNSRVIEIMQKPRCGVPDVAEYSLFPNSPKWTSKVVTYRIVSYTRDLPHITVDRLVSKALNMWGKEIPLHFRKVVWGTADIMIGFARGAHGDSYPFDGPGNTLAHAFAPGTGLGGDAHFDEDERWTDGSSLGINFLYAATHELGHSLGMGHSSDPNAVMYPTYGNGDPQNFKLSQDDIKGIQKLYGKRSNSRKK

Ki (Interstitial collagenase)	Ki [1]	Ki (Collagenase 3)	Ki (Neutrophil collagenase)	Ki (Matrilysin)	Compound
365 nM	18000 nM	–	–	–	O=C(O)CNS(=O)(=O)c1ccc(-c2ccccc2)cc1
1800 nM	16 nM	14 nM	43 nM	7000 nM	O=C(NO)[C@H]1CCCN1S(=O)(=O)CCc1ccccc1
–	1 nM	1 nM	4 nM	–	COc1ccc(CCS(=O)(=O)N2CCC[C@H]2C(=O)NO)cc1
–	5 nM	10 nM	98 nM	–	O=C(NO)[C@H]1CCCN1S(=O)(=O)CCc1ccc(Oc2ccccc2)cc1
–	7 nM	5 nM	7 nM	–	O=C(O)CNS(=O)(=O)CCc1ccc(-c2ccccc2)cc1
–	20 nM	–	–	4000 nM	COc1ccc(S(=O)(=O)NCC(=O)NO)cc1
–	9 nM	3 nM	6 nM	–	O=C(NO)[C@@H]1CCCN1S(=O)(=O)CCc1ccc(Cl)s1
–	672 nM	175 nM	275 nM	–	O=C(O)[C@@H]1CCCN1S(=O)(=O)c1ccc(Cl)s1
–	10 nM	19 nM	32 nM	–	O=C(CNS(=O)(=O)CCc1ccc(Oc2ccccc2)cc1)NO
–	272 nM	323 nM	364 nM	–	O=C(O)CNS(=O)(=O)CCc1ccc(Cl)s1
–	2 nM	1 nM	3 nM	–	O=C(NO)C1CCCN1S(=O)(=O)CCc1ccc(-c2ccccc2)cc1 (single isomer, unassigned)
–	6 nM	6 nM	37 nM	–	O=C(CNS(=O)(=O)CCc1ccc(Cl)s1)NO
3400 nM	62 nM	42 nM	240 nM	4000 nM	O=C(CNS(=O)(=O)c1ccccc1)NO
7000 nM	5 nM	10 nM	13 nM	6000 nM	O=C(NO)[C@@H]1CCCN1S(=O)(=O)CCc1ccc2c(c1)OCO2
–	10 nM	12 nM	14 nM	–	COc1ccc(CCS(=O)(=O)NCC(=O)NO)cc1
5700 nM	23 nM	49 nM	75 nM	10700 nM	O=C(CNS(=O)(=O)CCc1ccccc1)NO
19700 nM	15 nM	35 nM	20 nM	18500 nM	O=C(CNS(=O)(=O)CCc1ccc2c(c1)OCO2)NO
365 nM	2 nM	2 nM	9 nM	5000 nM	O=C(CNS(=O)(=O)c1ccc(-c2ccccc2)cc1)NO
